Measurements reported in ChEMBL document CHEMBL1145517, “Kinetic characterization of squalene synthase from Trypanosoma cruzi: selective inhibition by quinuclidine derivatives” (Antimicrob Agents Chemother, 2007).

T1: Squalene synthase (Homo sapiens, UniProt P37268)
T1 sequence (P37268 whole entry): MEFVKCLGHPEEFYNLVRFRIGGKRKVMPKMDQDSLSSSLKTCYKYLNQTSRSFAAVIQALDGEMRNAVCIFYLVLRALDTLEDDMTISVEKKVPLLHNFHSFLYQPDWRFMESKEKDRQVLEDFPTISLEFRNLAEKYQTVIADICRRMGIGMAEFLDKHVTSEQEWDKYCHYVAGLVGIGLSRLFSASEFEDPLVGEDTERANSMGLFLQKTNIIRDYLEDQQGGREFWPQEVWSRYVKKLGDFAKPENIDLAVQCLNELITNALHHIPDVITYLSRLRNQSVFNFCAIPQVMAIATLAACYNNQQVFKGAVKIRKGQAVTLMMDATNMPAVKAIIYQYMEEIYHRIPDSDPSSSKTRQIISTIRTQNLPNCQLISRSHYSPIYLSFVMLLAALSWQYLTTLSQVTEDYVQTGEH


Columns and labels:
Squalene synthase = biological target: T1, Squalene synthase; test: Inhibition of human recombinant squalene synthase
Procedure, shortened: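 The enzyme source was extracts of E. coli expressing truncated human SQS. Activity was measured as [3H]FPP-to-squalene conversion at 0.5 μM FPP and 0.25 mM NADPH in pH 7.4 MOPS-NaOH with MgCl2, CHAPS, Tween 80 and DTT, for 5 min at 37°C. Reactions were stopped with NaOH, squalene was separated by silica TLC (toluene-ethyl acetate 9:1) and counted by scintillation, and IC50 was curve-fitted.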

Trypanosoma cruzi [1] = test: Antitrypanosomal activity against intracellular Trypanosoma cruzi amastigotes in rat L6 cells; assay type: functional, organism-based
Procedure, shortened: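 L6 rat myoblasts were seeded at 2,000 cells/well in RPMI 1640 with 10% FBS and 2 mM L-glutamine. After 24 h, 5,000 Tulahuen C2C4 trypomastigotes expressing lacZ were added with twofold serial drug dilutions. Plates were incubated 4 days at 37°C in 5% CO2. CPRG/Nonidet was then added, and colour was read at 540 nm after 2–4 h. IC50 came from the sigmoidal inhibition curve.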

[2] = Inhibition of Trypanosoma cruzi recombinant squalene synthase
Procedure, shortened: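 The enzyme was purified His-tagged T. cruzi SQS expressed in E. coli, truncated by 24 N-terminal and 36 C-terminal residues. Activity was measured as [3H]FPP-to-[3H]squalene conversion in pH 7.4 MOPS-NaOH with 20 mM MgCl2, 5 mM CHAPS, 1% Tween 80, 10 mM DTT, 0.25 mM NADPH and 0.5 μM FPP, 5 min at 37°C. Reactions were stopped with NaOH, squalene was separated by silica TLC and counted by scintillation, and IC50 was curve-fitted.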

[3] = Selectivity index, ratio of IC50 for human recombinant squalene synthase over IC50 for Trypanosoma cruzi squalene synthase
Procedure, shortened: (§1)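 T. cruzi enzyme was purified TcSQS24/36; human SQS was E. coli extract expressing pHSS16. Stopped with NaOH, squalene carrier added, TLC in toluene-ethyl acetate 9:1, squalene zone counted by scintillation. Index = human IC50 / T. cruzi IC50.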

Saccharomyces cerevisiae = test: Activity of Saccharomyces cerevisiae C-terminal truncated squalene synthase
Leishmania mexicana [4] = test: Activity of Leishmania mexicana glycosomal squalene synthase
Trypanosoma cruzi [5] = test: Activity of Trypanosoma cruzi microsomal or mitochondrial squalene synthase
Trypanosoma cruzi [6] = test: Activity of Trypanosoma cruzi glycosomal squalene synthase
Trypanosoma cruzi [7] = test: Activity of Trypanosoma cruzi truncated squalene synthase 24/36
Procedure, shortened: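 Purified N-His-tagged TcSQS24/36 (E. coli, IMAC then MonoQ) in 50 mM MOPS-NaOH pH 7.4, 20 mM MgCl2, 5 mM CHAPS, 1% Tween 80, 10 mM DTT, 0.025 mg/ml BSA. [3H]FPP to [3H]squalene, 5 min at 37°C. FPP Km: 1–20 μM FPP with 2 mM NADPH. NADPH Km: 5–400 μM NADPH with 20 μM FPP. Nonlinear hyperbolic fits.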

Leishmania mexicana [8] = test: Activity of Leishmania mexicana microsomal or mitochondrial squalene synthase
Homo sapiens = species: Homo sapiens; test: Activity of human double-truncated squalene synthase; procedure, shortened: as §1
L6 = test: Growth inhibition of rat L6 cells; assay type: cell-based
[9] = Selectivity index, ratio of IC50 for rat L6 cells over IC50 for intracellular Trypanosoma cruzi amastigotes; assay type: functional
[10] = substrate: CC(C)=CCC/C(C)=C/CC/C(C)=C/COP(=O)(O)OP(=O)(O)O; test: (§2) Activity of human full length squalene synthase expressed in baculovirus
[11] = substrate: NC(=O)c1ccc[n+]([C@@H]2O[C@H](COP(=O)([O-])OP(=O)(O)OC[C@H]3O[C@@H](n4cnc5c(N)ncnc54)[C@H](OP(=O)(O)O)[C@@H]3O)[C@@H](O)[C@H]2O)c1; test: as §2

| Molecule | IC50 (Squalene synthase) [nM] | IC50 (Trypanosoma cruzi [1]) [nM] | IC50 [2] [nM] | Ratio IC50 [3] | IC50 (L6) [nM] | Ratio IC50 [9] | other results |
| --- | --- | --- | --- | --- | --- | --- | --- |
| CO[C@H]1CN(c2ccc(C#C[C@@]3(O)CN4CCC3CC4)c(Cc3ccccc3)n2)C[C@H]1O | 1.5 | 8 | 0.84 | 1.8 | – | – | – |
| COCCCOc1ccc(C#C[C@@]2(O)CN3CCC2CC3)c(Cc2ccccc2)n1 | 6 | 11 | 3.52 | 1.7 | – | – | – |
| CC(C)=CCC/C(C)=C/CC/C(C)=C/COP(=O)(O)OP(=O)(O)O | – | – | – | – | – | – | Km (Saccharomyces cerevisiae): 2.5 µM; Km (Leishmania mexicana [4]): 3.2 µM; Vmax (Leishmania mexicana [4]): 0.75 nmol/min/mg; Km (Trypanosoma cruzi [5]): 2.3 µM; Vmax (Trypanosoma cruzi [5]): 1.18 nmol/min/mg; Km (Trypanosoma cruzi [6]): 2.8 µM; Vmax (Trypanosoma cruzi [6]): 0.97 nmol/min/mg; Km (Trypanosoma cruzi [7]): 5.25 µM; Vmax (Trypanosoma cruzi [7]): 1430 nmol/min/mg; Km (Leishmania mexicana [8]): 2.8 µM; Vmax (Leishmania mexicana [8]): 0.98 nmol/min/mg; Km (Homo sapiens): 2.8 µM |
| C(#Cc1ccc(OCc2ccccc2)cc1)C1=CN2CCC1CC2 | 250 | 3100 | 830 | 0.3 | 47200 | 15 | – |
| C1=C(Cc2ccc(-c3ccccc3)cc2)C2CCN1CC2 | > 20000 | 4700 | 730 | > 27 | 20500 | 4.4 | – |
| O[C@]1(C#Cc2cccc(OCc3ccccc3)c2)CN2CCC1CC2 | > 20000 | 9600 | 1500 | > 13 | 45000 | 4.7 | – |
| NC(=O)c1ccc[n+]([C@@H]2O[C@H](COP(=O)([O-])OP(=O)(O)OC[C@H]3O[C@@H](n4cnc5c(N)ncnc54)[C@H](OP(=O)(O)O)[C@@H]3O)[C@@H](O)[C@H]2O)c1 | – | – | – | – | – | – | Km (Saccharomyces cerevisiae): 530 µM; Km (Leishmania mexicana [4]): 62 µM; Vmax (Leishmania mexicana [4]): 0.58 nmol/min/mg; Km (Trypanosoma cruzi [5]): 33 µM; Vmax (Trypanosoma cruzi [5]): 0.76 nmol/min/mg; Km (Trypanosoma cruzi [6]): 40 µM; Vmax (Trypanosoma cruzi [6]): 0.43 nmol/min/mg; Km (Trypanosoma cruzi [7]): 23.3 µM; Vmax (Trypanosoma cruzi [7]): 1850 nmol/min/mg; Km (Leishmania mexicana [8]): 57 µM; Vmax (Leishmania mexicana [8]): 0.84 nmol/min/mg |
| CCOC(=O)c1ccc(C2=CN3CCC2CC3)cc1 | 7000 | – | 50 | 140 | – | 17 | – |
| Squalene synthase (Homo sapiens), P37268 (protein) MEFVKCLGHPEEFYNLVRFRIGGKRKVMPKMDQDSLSSSLKTCYKYLNQTSRSFAAVIQALDGEMRNAVCIFYLVLRALDTLEDDMTISVEKKVPLLHNFHSFLYQPDWRFMESKEKDRQVLEDFPTISLEFRNLAEKYQTVIADICRRMGIGMAEFLDKHVTSEQEWDKYCHYVAGLVGIGLSRLFSASEFEDPLVGEDTERANSMGLFLQKTNIIRDYLEDQQGGREFWPQEVWSRYVKKLGDFAKPENIDLAVQCLNELITNALHHIPDVITYLSRLRNQSVFNFCAIPQVMAIATLAACYNNQQVFKGAVKIRKGQAVTLMMDATNMPAVKAIIYQYMEEIYHRIPDSDPSSSKTRQIISTIRTQNLPNCQLISRSHYSPIYLSFVMLLAALSWQYLTTLSQVTEDYVQTGEH | – | – | – | – | – | – | Km [10]: 2.3 µM; Vmax [10]: 4800 nmol/min/mg; Km [11]: 430 µM; Vmax [11]: 3800 nmol/min/mg |
